Assay [1] deals with ADP-ribosylation factor GTPase-activating protein 1 (Rattus norvegicus) (UniProt Q62848). The experiment in a line: Inhibition of poly-histidine tagged full-length rat ARFGAP1 expressed in Sf9 cells assessed as remaining enzyme activity at 10 uM using purified WT ARF1 pre-loaded with [gamm-32P]-labeled GTP incubated for 5 mins before ARF1-GTP addition followed by 25 mins incubation by scintillation counting method.

Assay [2] can be described thus: Synergistic agonist activity at Wnt/beta-catenin (unknown origin) expressed in Wnt-3A conditioned media stimulated with HEK293 cells incubated for 24 hrs by firefly luciferase based TOPflash reporter assay. It is filed as cell-based. The following applies: Homo sapiens, HEK293, 24 h. In outline: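 HEK293 cells stably transfected with TOPFlash reporter, stimulated with Wnt3A conditioned media plus compound for 24 h. Luciferase activity then read by Bright-Glo luminescence. EC50 (µM) derived, given as mean ± standard deviation.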

In assay [3] the target is ADP-ribosylation factor GTPase-activating protein 1 (Rattus norvegicus) (UniProt Q62848). As to the kind of experiment: Inhibition of poly-histidine tagged full-length rat ARFGAP1 expressed in Sf9 cells assessed as remaining enzyme activity at 20 uM using purified WT ARF1 pre-loaded with [gamm-32P]-labeled GTP incubated for 5 mins before ARF1-GTP addition followed by 25 mins incubation by scintillation counting method.

The subject of another assay is HEK293. The experiment in a line: Potency index, ratio of EC50 for QS11 to EC50 for test compound for synergistic agonist activity at Wnt/beta-catenin (unknown origin) expressed in Wnt-3A conditioned media stimulated with HEK293 cells incubated for 24 hrs by firefly luciferase based TOPflash reporter assay. It is filed as cell-based. The following applies: Homo sapiens.

pEC50: −log10 of the molar value.

ADP-ribosylation factor GTPase-activating protein 1 (Rattus norvegicus), sequence (Q62848 whole entry): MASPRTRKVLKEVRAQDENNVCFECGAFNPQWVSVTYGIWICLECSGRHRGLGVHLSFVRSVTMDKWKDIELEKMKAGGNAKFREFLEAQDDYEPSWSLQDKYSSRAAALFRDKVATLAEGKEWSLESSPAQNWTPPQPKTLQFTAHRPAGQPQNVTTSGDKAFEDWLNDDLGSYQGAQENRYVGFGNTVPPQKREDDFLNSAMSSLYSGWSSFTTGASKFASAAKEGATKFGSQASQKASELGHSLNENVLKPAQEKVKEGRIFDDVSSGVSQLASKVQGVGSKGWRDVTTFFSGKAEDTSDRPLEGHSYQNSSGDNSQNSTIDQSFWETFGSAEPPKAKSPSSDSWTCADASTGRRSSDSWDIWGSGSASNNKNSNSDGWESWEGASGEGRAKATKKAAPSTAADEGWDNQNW

Take `c1ccc(CCNc2nc(Oc3cccc4ccccc34)nc3c2ncn3Cc2ccc(-c3ccccc3)cc2)cc1`: the Activity turned out to be 32% in assay [1] and 20% in assay [3]. In assay [2], the pEC50 was below 4.00.

As for `CC[C@@H](CO)Nc1nc(Oc2ccc3ccccc3c2)nc2c1ncn2Cc1ccc(-c2ccccc2)cc1`, the Activity in assay [1] was 41%; in assay [3] it was 24%. Further, the pEC50 in assay [2] is 5.40.

Take `OC[C@H](Cc1ccccc1)Nc1nc(Oc2ccc3c(c2)OCO3)nc2c1ncn2Cc1ccc(-c2ccccc2)cc1`: the Activity in assay [1] stood at 49%; in assay [3], 39%. Moreover, the negative-log EC50 (pEC50) in assay [2] was 5.07.

In the case of `Cc1ccccc1Cn1cc(Cn2cnc3c(N[C@H](CO)Cc4ccccc4)nc(Oc4ccc5c(c4)CCC5)nc32)nn1`, the Activity is 50% in assay [1] and 27% in assay [3]. Further, the negative-log EC50 (pEC50) in assay [2] is below 4.00.

Consider `OC[C@H](Cc1ccccc1)Nc1nc(N2CCOCC2)nc2c1ncn2Cc1ccc(-c2ccccc2)cc1`, for which the results for the Activity in assay [1] and in assay [3] were 98% and 71%, respectively. Moreover, the pEC50 in assay [2] was 5.82.

Take `c1ccc(-c2ccc(Cn3cnc4c(NCc5cccc6ccccc56)nc(Oc5ccc6c(c5)OCO6)nc43)cc2)cc1`: the Activity in assay [1] turned out to be 35%; in assay [3] it was 34%. For the same compound, the pEC50 in assay [2] was below 4.00.

Turning to `OC[C@H](Cc1ccccc1)Nc1nc(Oc2ccc3c(c2)CCC3)nc2c1ncn2Cc1ccc(Oc2ccccc2)cc1`, the Activity is 42% in assay [1] and 40% in assay [3]. In assay [2], the pEC50 is below 4.00.

In the case of `CC(c1ccc(-c2ccccc2)cc1)n1cnc2c(N[C@H](CO)Cc3ccccc3)nc(Oc3ccc4c(c3)CCC4)nc21` (some centres not stated), the results for the Activity in assay [1] and in assay [3] were 50% and 36%, respectively. Besides, the pEC50 in assay [2] is 5.59.

With `OC[C@H](Cc1ccccc1)Nc1nc(Oc2ccc3c(c2)CCC3)nc2c1ncn2Cc1ccc(-c2ccccc2)cc1`, the results for the Activity in assay [1] and in assay [3] were 33% and 10%, respectively. Further, in assay [2], the pEC50 is 5.82.

As for `OC[C@H](Cc1ccccc1)Nc1nc(Oc2ccc3c(c2)CCC3)nc2c1ncn2Cc1cn(-c2ccccc2)nn1`, the results for the Activity in assay [1] and in assay [3] were 105% and 57%, respectively. Moreover, in assay [2], the pEC50 is below 4.00.

As for `CC[C@@H](CO)Nc1nc(Oc2ccc3c(c2)OCO3)nc2c1ncn2Cc1ccc(-c2ccccc2)cc1`, the Activity in assay [1] turned out to be 70%; in assay [3], 32%. Further, the pEC50 in assay [2] was below 4.00.

Take `COc1cccc(Oc2nc(NCCc3ccccc3)c3ncn(Cc4ccc(-c5ccccc5)cc4)c3n2)c1`: the results for the Activity in assay [1] and in assay [3] were 46% and 40%, respectively. Moreover, the negative-log EC50 (pEC50) in assay [2] is below 4.00.

As for `c1ccc(-c2ccc(Cn3cnc4c(NCc5cccc6ccccc56)nc(Oc5ccc6c(c5)CCC6)nc43)cc2)cc1`, the Activity in assay [1] amounted to 74%; in assay [3], 63%. For the same compound, the pEC50 in assay [2] is below 4.00.

With `COC(=O)[C@H](Cc1ccccc1)Nc1nc(Oc2ccc3c(c2)OCO3)nc2c1ncn2Cc1ccc(-c2ccccc2)cc1`, the Activity came to 31% in assay [1] and 18% in assay [3]. Moreover, the pEC50 in assay [2] was 5.96.

For `OC[C@H](Cc1ccccc1)Nc1nc(Oc2ccc3ccccc3c2)nc2c1ncn2Cc1ccc(-c2ccccc2)cc1`, the Activity in assay [1] was 53%; in assay [3], 35%. The pEC50 in assay [2] is 5.36.

Take `c1ccc(-c2ccc(Cn3cnc4c(NCc5cccc6ccccc56)nc(Oc5ccc6ccccc6c5)nc43)cc2)cc1`: the Activity in assay [1] is 53%; in assay [3] it was 31%. In addition, in assay [2], the pEC50 was below 4.00.

As to `COc1ccc(-c2ccc(Cn3cnc4c(N[C@H](CO)Cc5ccccc5)nc(Oc5ccc6c(c5)CCC6)nc43)cc2)cc1`, the Activity in assay [1] was found to be 42%; in assay [3], 34%. For the same compound, the negative-log EC50 (pEC50) in assay [2] was below 4.00.

As to `OC[C@H](Cc1ccccc1)Nc1nc(Oc2cccc(C(F)(F)F)c2)nc2c1ncn2Cc1ccc(-c2ccccc2)cc1`, the Activity in assay [1] is 81%; in assay [3], 78%. Also, the pEC50 in assay [2] is 5.54.

In the case of `c1ccc(CCNc2nc(Oc3ccc4c(c3)CCC4)nc3c2ncn3Cc2ccc(-c3ccccc3)cc2)cc1`, the values for the Activity in assay [1] and in assay [3] were 60% and 50%, respectively. In addition, the negative-log EC50 (pEC50) in assay [2] was below 4.00.

Regarding `OC[C@H](Cc1ccccc1)Nc1nc(Oc2cccc3ccccc23)nc2c1ncn2Cc1ccc(-c2ccccc2)cc1`, the Activity in assay [1] turned out to be 35%; in assay [3] it was 24%. Besides, the pEC50 in assay [2] was 5.18.

On to `COc1cc(OC)cc(Oc2nc(N[C@H](CO)Cc3ccccc3)c3ncn(Cc4ccc(-c5ccccc5)cc4)c3n2)c1`, for which the Activity was 24% in assay [1] and 11% in assay [3]. In addition, the pEC50 in assay [2] was 5.72.

As for `CC[C@@H](CO)Nc1nc(Oc2ccc3c(c2)CCC3)nc2c1ncn2Cc1ccc(-c2ccccc2)cc1`, the results for the Activity in assay [1] and in assay [3] were 90% and 57%, respectively. The negative logarithm of the EC50 (pEC50) in assay [2] was 5.35.

For the compound `c1ccc(-c2ccc(Cn3cnc4c(NCc5cccc6ccccc56)nc(Oc5cccc6ccccc56)nc43)cc2)cc1`, the Activity in assay [1] and in assay [3] was 20% in each case. The negative logarithm of the EC50 (pEC50) in assay [2] is below 4.00.

For the compound `OC[C@H](Cc1ccccc1)Nc1nc(Oc2ccc3c(c2)CCC3)nc2c1ncn2Cc1ccc(-c2ccccc2F)cc1`, the Activity in assay [1] amounted to 81%; in assay [3], 47%. For the same compound, the negative logarithm of the EC50 (pEC50) in assay [2] is below 4.00.

Turning to `FC(F)(F)c1cccc(Oc2nc(NCc3cccc4ccccc34)c3ncn(Cc4ccc(-c5ccccc5)cc4)c3n2)c1`, the Activity in assay [1] is 16%; in assay [3] it was 12%. The negative-log EC50 (pEC50) in assay [2] is 4.74.

Regarding `FC(F)(F)c1cccc(Oc2nc(NCCc3ccccc3)c3ncn(Cc4ccc(-c5ccccc5)cc4)c3n2)c1`, the Activity is 41% in assay [1] and 33% in assay [3]. The negative logarithm of the EC50 (pEC50) in assay [2] was below 4.00.

Regarding `COC(=O)[C@H](Cc1ccccc1)Nc1nc(Oc2ccc3ccccc3c2)nc2c1ncn2Cc1ccc(-c2ccccc2)cc1`, the figures for the Activity in assay [1] and in assay [3] were 25% and 17%, respectively. Also, the pEC50 in assay [2] was 6.19. For the same compound, the Ratio EC50 in the assay on HEK293 came out at 2.

`COc1cccc(Oc2nc(NCc3cccc4ccccc34)c3ncn(Cc4ccc(-c5ccccc5)cc4)c3n2)c1`: the Activity in assay [1] worked out at 37%; in assay [3], 29%. In addition, in assay [2], the pEC50 was below 4.00.

For `OC[C@H](Cc1ccccc1)Nc1nc(Oc2ccc3c(c2)CCC3)nc2c1ncn2Cc1cn(Cc2ccccc2)nn1`, the Activity in assay [1] was determined as 93%; in assay [3] it was 62%. Also, in assay [2], the negative logarithm of the EC50 (pEC50) was below 4.00.

Turning to `COc1ccc(Cn2cc(Cn3cnc4c(N[C@H](CO)Cc5ccccc5)nc(Oc5ccc6c(c5)CCC6)nc43)nn2)cc1`, the Activity is 98% in assay [1] and 75% in assay [3]. For the same compound, the negative logarithm of the EC50 (pEC50) in assay [2] was below 4.00.

`OC[C@H](Cc1ccccc1)Nc1nc(Oc2ccc3c(c2)CCC3)nc2c1ncn2Cc1ccccc1`: the Activity in assay [1] was determined as 117%; in assay [3] it was 113%. Besides, the pEC50 in assay [2] is below 4.00.

As for `c1ccc(CCNc2nc(Oc3ccc4ccccc4c3)nc3c2ncn3Cc2ccc(-c3ccccc3)cc2)cc1`, the figures for the Activity in assay [1] and in assay [3] were 90% and 86%, respectively. Further, the negative logarithm of the EC50 (pEC50) in assay [2] was below 4.00.

For `COc1ccc(Oc2nc(N[C@H](CO)Cc3ccccc3)c3ncn(Cc4ccc(-c5ccccc5)cc4)c3n2)cc1OC`, the Activity in assay [1] was 55%; in assay [3] it was 22%. Further, the pEC50 in assay [2] was 5.44.

`COC(=O)[C@H](Cc1ccccc1)Nc1nc(Oc2cccc3ccccc23)nc2c1ncn2Cc1ccc(-c2ccccc2)cc1`: the Activity in assay [1] turned out to be 21%; in assay [3], 12%. The negative-log EC50 (pEC50) in assay [2] is 5.47.

For `OC[C@H](Cc1ccccc1)Nc1nc(Oc2ccc3c(c2)CCC3)nc2c1ncn2-c1ccc(-c2ccccc2)cc1`, the Activity stood at 50% in assay [1] and 32% in assay [3]. Further, the pEC50 in assay [2] was below 4.00.

For the compound `O=[N+]([O-])c1ccc(Cn2cc(Cn3cnc4c(N[C@H](CO)Cc5ccccc5)nc(Oc5ccc6c(c5)CCC6)nc43)nn2)cc1`, the Activity in assay [1] worked out at 58%; in assay [3], 45%. In addition, the pEC50 in assay [2] was below 4.00.

As for `OC[C@H](Cc1ccccc1)Nc1nc(Oc2ccc3c(c2)CCC3)nc2c1ncn2CCOCc1ccccc1`, the Activity in assay [1] was 106%; in assay [3], 109%. Moreover, the negative logarithm of the EC50 (pEC50) in assay [2] is below 4.00.

As for `CC[C@@H](CO)Nc1nc(Oc2cccc3ccccc23)nc2c1ncn2Cc1ccc(-c2ccccc2)cc1`, the Activity turned out to be 22% in assay [1] and 15% in assay [3]. Moreover, the pEC50 in assay [2] is 5.89.

Take `COc1cccc(Oc2nc(N[C@H](CO)Cc3ccccc3)c3ncn(Cc4ccc(-c5ccccc5)cc4)c3n2)c1`: the Activity in assay [1] turned out to be 54%; in assay [3], 29%. The negative logarithm of the EC50 (pEC50) in assay [2] is 5.48.

Take `Cc1ccccc1-c1ccc(Cn2cnc3c(N[C@H](CO)Cc4ccccc4)nc(Oc4ccc5c(c4)CCC5)nc32)cc1`: the Activity amounted to 56% in assay [1] and 41% in assay [3]. The pEC50 in assay [2] was below 4.00.

In the case of `COc1nc(N[C@H](CO)Cc2ccccc2)c2ncn(Cc3ccc(-c4ccccc4)cc3)c2n1`, the Activity in assay [1] worked out at 70%; in assay [3], 39%. Further, the negative-log EC50 (pEC50) in assay [2] is 5.59.

For the compound `c1ccc(CCNc2nc(Oc3ccc4c(c3)OCO4)nc3c2ncn3Cc2ccc(-c3ccccc3)cc2)cc1`, the Activity in assay [1] turned out to be 31%; in assay [3], 27%. In addition, in assay [2], the pEC50 was below 4.00.
